Reference: ChEMBL document CHEMBL1129246, “Cardiovascular characterization of pyrrolo[2,1-d][1,5]benzothiazepine derivatives binding selectively to the peripheral-type benzodiazepine receptor (PBR): from dual PBR affinity and calcium antagonist activity to novel and selective calcium entry blockers” (J Med Chem, 1996)
Blank lines part the entries; values can stand above or below the molecule they belong to.

What was measured:
Translocator protein [1] = target: T1, Translocator protein (Rattus norvegicus, UniProt P16257); assay: Ability to inhibit [3H]-PK 11195 binding to peripheral-type benzodiazepine receptor(PBR) in rat cerebral cortex homogenate.; assay type: tissue-based
[2] = target: T2, Voltage-dependent L-type calcium channel subunit alpha-1C (Rattus norvegicus, UniProt P22002); assay: Ability to inhibit [3H]nitrendipine binding to the L-type calcium channel receptor(CCR) in rat heart homogenate.; assay type: tissue-based
Summary of the method: (§1)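 Rat hearts perfused through the aorta with ice-cold saline, then homogenised in 50 mM Na-HEPES pH 7.4, filtered through cheesecloth and washed five times. Incubated 90 min at 0 °C in the dark with 3×10^-10 M [3H]nitrendipine; compounds in 5% DMSO. IC50 by log-probit analysis of six displacer concentrations in triplicate.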

[3] = target: T3, Voltage-gated L-type calcium channel (Rattus norvegicus, UniProt P22002+Q02485+P27732); assay: Ability to inhibit [3H]nitrendipine binding to the calcium channel receptor(CCR) in rat cerebral cortex homogenate.; assay type: tissue-based
Translocator protein [4] = target: T1, Translocator protein; assay: Ability to inhibit [3H]-PK 11195 binding to peripheral-type benzodiazepine receptor(PBR) in rat cerebral cortex homogenate; Not active; assay type: tissue-based
[5] = target: T2, Voltage-dependent L-type calcium channel subunit alpha-1C; assay: Ability to inhibit [3H]nitrendipine binding to the L-type calcium channel receptor(CCR) in rat heart homogenate; assay type: tissue-based
Summary of the method: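 Rat heart perfused via aorta with ice-cold saline, homogenized in 50 mM Na-HEPES pH 7.4, filtered through cheesecloth, washed five times at 48000g, and stored at -70 °C. Homogenate incubated 90 min at 0 °C in the dark with 3×10^-10 M [3H]nitrendipine; compounds in 5% DMSO. Bound counts taken after filtration. IC50 by log-probit from six concentrations in triplicate.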

Cavia porcellus [6] = species: Cavia porcellus; assay: [Ca2+] antagonistic activity on K+ depolarized guinea pig aortic strips (at 5(10e-5) M); assay type: functional, Aorta
Summary of the method: (§2)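 Guinea pig aortic strips under 1 g resting force, equilibrated 1 h in PSS, then contracted with 80 mmol/L KCl. At plateau (~30 min), compounds in DMSO added cumulatively at 0.1–50 μmol/L and relaxation recorded.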

[7] = target: T3, Voltage-gated L-type calcium channel; assay: (§3) Inhibition of [3H]nitrendipine binding to L-type calcium channel receptor(CCR) in rat cerebral cortex homogenate; assay type: tissue-based
Summary of the method: (§4)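 Male Sprague–Dawley rat cortex homogenised in 50 mM Na-HEPES pH 7.4, washed five times, pellet stored at -70 °C. Incubated 90 min at 0 °C in the dark with 3×10^-10 M [3H]nitrendipine; compounds dissolved in 5% DMSO. Filtration, scintillation counting. IC50 by log-probit analysis of six displacer concentrations in triplicate.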

Cavia porcellus [8] = species: Cavia porcellus; assay: Percent decrease of negative inotropic activity on isolated guinea pig left atrium at 1*10e-5 M; assay type: functional, Cardiac atrium
Summary of the method: (§5)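 Guinea pig atria (300–400 g, either sex) in oxygenated Tyrode at 35 °C, pH 7.4. Right atria beat spontaneously; left atria paced at 1 Hz. Isometric force recorded after 45–60 min stabilisation. Cumulative concentrations 0.1–50 μmol/L in DMSO (bath ≤0.3%). Potency from log concentration–response curves by probit analysis, n = 6–8.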

Cavia porcellus [9] = species: Cavia porcellus; assay: Percent decrease of negative chronotropic activity on isolated guinea pig spontaneously beating right atrium at 1*10e-4 M; assay type: functional, Cardiac atrium
Cavia porcellus [10] = species: Cavia porcellus; assay: Activity of inotropic negative potency on stimulated guinea pig left atrium; assay type: functional; conditions: Cardiac atrium, read-out: ED50 (the source's name); summary of the method: as §5
Cavia porcellus [11] = species: Cavia porcellus; assay: Percent decrease of negative chronotropic activity on isolated guinea pig spontaneously beating right atrium at 1*10e-5 M; assay type: functional, Cardiac atrium; summary of the method: as §5
Cavia porcellus [12] = species: Cavia porcellus; assay: IC50 activity of [Ca2+] antagonistic potency on K+ depolarized guinea pig aortic strips; assay type: functional; conditions: Aorta; summary of the method: as §2
Cavia porcellus [13] = species: Cavia porcellus; assay: Activity of chronotropic negative potency on guinea pig spontaneously beating right atrium; assay type: functional, Cardiac atrium; summary of the method: as §5
Cavia porcellus [14] = species: Cavia porcellus; assay: Percent decrease of negative inotropic activity on isolated guinea pig left atrium at 5*10e-5 M; assay type: functional, Cardiac atrium; summary of the method: as §5
Cavia porcellus [15] = species: Cavia porcellus; assay: Activity of chronotropic negative potency on guinea pig spontaneously beating right atrium.; assay type: functional, Cardiac atrium; summary of the method: as §5
Cavia porcellus [16] = species: Cavia porcellus; assay: [Ca2+] antagonistic activity on K+ depolarized guinea pig aortic strips (at 5(10e-5) M).; assay type: functional, Aorta; summary of the method: as §2
[17] = target: T3, Voltage-gated L-type calcium channel; assay: as §3; assay type: tissue-based; remark: listed apart in the source
Summary of the method: as §4, with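 “triplicate. Ki by Prusoff's equation using Kd 0.25 nM.” for “triplicate.”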

Cavia porcellus [18] = species: Cavia porcellus; assay: [Ca2+] antagonistic activity on K+ depolarized guinea pig aortic strips at 5*10e-5 M; assay type: functional, Aorta; summary of the method: as §2
Cavia porcellus [19] = species: Cavia porcellus; assay: Percent decrease of negative chronotropic activity on isolated guinea pig spontaneously beating right atrium at 1*10e-6 M; assay type: functional, Cardiac atrium; summary of the method: as §5
Cavia porcellus [20] = species: Cavia porcellus; assay: Activity of inotropic negative potency on stimulated guinea pig left atrium.; assay type: functional; conditions: Cardiac atrium, read-out: ED50 (the source's name)
Summary of the method: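 Isolated left atria from guinea pigs (300–400 g, either sex), Tyrode PSS gassed with 95% O2–5% CO2, 35 °C, pH 7.4, driven at 1 Hz by rectangular pulses; isometric force recorded after 45–60 min stabilization.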

Cavia porcellus [21] = species: Cavia porcellus; assay: [Ca2+] antagonistic activity on K+ depolarized guinea pig aortic strips at 10e-4 M; assay type: functional; conditions: Aorta
[22] = target: T2, Voltage-dependent L-type calcium channel subunit alpha-1C; assay: Ability to inhibit [3H]nitrendipine binding to the L-type calcium channel receptor(CCR) in rat heart homogenate; Not active; assay type: tissue-based; summary of the method: as §1
[23] = target: T3, Voltage-gated L-type calcium channel; assay: Ability to inhibit [3H]nitrendipine binding to the calcium channel receptor(CCR) in rat cerebral cortex homogenate; Not active; assay type: tissue-based
Summary of the method: as §4, with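 “triplicate. Ki by Prusoff's equation using Kd 0.25 nM.” for “triplicate.”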

- IC50 (Translocator protein [1]; read-out: IC50): > 2000 nM
SMILES: COc1ccc(C2=C(OC(C)=O)c3ccc(CN(C)C)n3-c3cc(Cl)ccc3S2)cc1

- IC50 [2]: 610 nM
SMILES: CCCCC(=O)OC1=C(c2ccccc2)Sc2ccccc2-n2cccc21

- IC50 (Translocator protein [1]; read-out: IC50): > 2000 nM
SMILES: CC(=O)OC1=C(c2ccccc2)Sc2ccccc2-n2c(CN(C)C)ccc21

- IC50 [3]: 300 nM
SMILES: CC(=O)O[C@@H]1c2ccc(CN(C)C)n2-c2cc(C(F)(F)F)ccc2S[C@@H]1c1ccccc1

- IC50 [3]: 16 nM
- IC50 [2]: 150 nM
SMILES: CCCC(=O)OC1=C(c2ccc(OC)cc2)Sc2ccccc2-n2cccc21

- IC50 (Translocator protein [4]): Not Active
SMILES: COc1ccc(C2=C(OC(=O)c3cc(OC)c(OC)c(OC)c3)c3cccn3-c3cc(C(F)(F)F)ccc3S2)cc1

- IC50 (Translocator protein [4]): Not Active
SMILES: COc1ccc(C2=C(OC(=O)c3cc(OC)c(OC)c(OC)c3)c3cccn3-c3ccccc3S2)cc1

- IC50 [5]: 17 nM
- Ki [7]: 0.19 nM
- IC50 (Translocator protein [1]; read-out: IC50): > 2000 nM
- EC50 (Cavia porcellus [10]): 810 nM
SMILES: COc1ccc(C2Sc3ccccc3-n3c(CN(C)C)ccc32)cc1 (stereo unspecified)
- Inhibition (Cavia porcellus [6]): 10%
- Decrease (Cavia porcellus [8]): 75%
- Decrease (Cavia porcellus [9]): 30%

- IC50 [3]: 6 nM
- IC50 [2]: 220 nM
SMILES: CC(=O)OC1=C(c2ccccc2)Sc2ccccc2-n2cccc21

- IC50 [3]: 136 nM
- IC50 (Cavia porcellus [12]): 4450 nM
- EC50 (Cavia porcellus [10]): 710 nM
SMILES: COc1ccc([C@H]2Sc3ccccc3-n3c(CN(C)C)ccc3[C@H]2OC(C)=O)cc1
- Decrease (Cavia porcellus [11]): 90%
- Inhibition (Cavia porcellus [6]): 56%
- ED30 (Cavia porcellus [13]): 1500 nM
- Decrease (Cavia porcellus [14]): 87%

- IC50 [3]: 3.3 nM
- EC50 (Cavia porcellus [10]): 660 nM
- Ki [17]: 1.5 nM
SMILES: COc1ccc([C@H]2Sc3ccc(Cl)cc3-n3c(CN(C)C)ccc3[C@H]2OC(C)=O)cc1
- Decrease (Cavia porcellus [11]): 61%
- ED30 (Cavia porcellus [15]): 880 nM
- Inhibition (Cavia porcellus [16]): 40%
- Decrease (Cavia porcellus [14]): 83%

- IC50 [3]: 150 nM
- IC50 (Translocator protein [1]; read-out: IC50): 560 nM
SMILES: CC(=O)OC1=C(c2ccccc2)Sc2ccc(Cl)cc2-n2cccc21

- IC50 [3]: 0.13 nM
- IC50 [2]: 340 nM
- EC50 (Cavia porcellus [10]): 310 nM
SMILES: COc1ccc(C2=C(OC(C)=O)c3cccn3-c3ccccc3S2)cc1
- Decrease (Cavia porcellus [11]): 26%
- Decrease (Cavia porcellus [14]): 86%
- Inhibition (Cavia porcellus [18]): 27%

- EC50 (Cavia porcellus [20]): 790 nM
SMILES: COc1ccc([C@@H]2Sc3ccccc3N(CCN(C)C)C(=O)[C@@H]2OC(C)=O)cc1 [DILTIAZEM]
- Decrease (Cavia porcellus [19]): 94%
- Decrease (Cavia porcellus [8]): 78%
- ED30 (Cavia porcellus [15]): 70 nM
- inhibition at 100 µM (Cavia porcellus [21]): 88%

- IC50 [3]: 960 nM
- IC50 (Translocator protein [1]; read-out: IC50): > 2000 nM
SMILES: CC(=O)OC1=C(c2ccccc2)Sc2ccc(Cl)cc2-n2c(CN(C)C)ccc21

- IC50 [3]: 420 nM
- IC50 [22]: Not Active
SMILES: COc1ccc(C2=C(OC(=O)N(C)C)c3cccn3-c3ccccc3S2)cc1

- IC50 [2]: 12 nM
- Ki [17]: 13 nM
SMILES: CC(=O)O[C@@H]1c2ccc(CN(C)C)n2-c2cccc(Cl)c2S[C@@H]1c1ccccc1
- ED30 (Cavia porcellus [13]): 850 nM
- Inhibition (Cavia porcellus [16]): 32%
- Decrease (Cavia porcellus [14]): 41%

- IC50 [3]: 5200 nM
SMILES: CC(=O)O[C@@H]1c2ccc(CN(C)C)n2-c2ccccc2S[C@@H]1c1ccccc1

- IC50 [3]: 132 nM
SMILES: COc1ccc(C2=C(OC(C)=O)c3cccn3-c3cc(Cl)ccc3S2)cc1

- IC50 [22]: Not Active
- IC50 [23]: 1230 nM
SMILES: CC(=O)O[C@@H]1c2ccc(CN(C)C)n2-c2cc(Cl)ccc2S[C@@H]1c1ccccc1

- IC50 [3]: > 2000 nM
- IC50 (Translocator protein [4]): Not Active
SMILES: COc1ccc(C2=C(OC(C)=O)c3cccn3-c3cc(C(F)(F)F)ccc3S2)cc1

- IC50 (Translocator protein [1]): Not Active
SMILES: COc1ccc(C2=C(OC(=O)c3cc(OC)c(OC)c(OC)c3)c3cccn3-c3cc(Cl)ccc3S2)cc1

- IC50 [3]: 4.88 nM
SMILES: CCCC(=O)OC1=C(c2ccccc2)Sc2ccccc2-n2cccc21
